This note sets out measurements from ChEMBL document CHEMBL1138925, “Design and synthesis of orally active pyrrolidin-2-one-based factor Xa inhibitors” (Bioorg Med Chem Lett, 2006).

Data set [1] in a line: Lipophilicity, log D by CHI assay at pH 7.4. Particulars: buffer, read-out: Log D. It counts as physicochemical.
Data set [2] in a line: Half life in Han Wistar rat at 1 mg/kg, iv and 2.5 mg/kg, po. It counts as ADME, organism-based. Particulars: in vivo. The essentials:
(§1)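 Male Han Wistar rats were given an intravenous bolus at a nominal 1 mg/kg, or oral gavage at a nominal 2.5 mg/kg.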

A short description of data set [3]: Plasma clearance in Han Wistar rat at 1 mg/kg, iv and 2.5 mg/kg, po. It counts as ADME, organism-based. The essentials:
as §1

Data set [4] in a line: Volume of distribution in Han Wistar rat at 1 mg/kg, iv and 2.5 mg/kg, po. The following applies: in vivo, read-out: Vss. It counts as ADME, organism-based. The gist of the method: as §1
Data set [5] can be described thus: Oral bioavailability in Han Wistar rat at 1 mg/kg, iv and 2.5 mg/kg, po. It counts as ADME, organism-based. The following applies: in vivo. The gist of the method:
as §1

A short description of data set [6]: Half life in Beagle dog at 1 mg/kg, iv and 1 mg/kg, po. It counts as ADME, organism-based, Canis lupus familiaris. The following applies: in vivo.
Data set [7] in a line: Plasma clearance in Beagle dog at 1 mg/kg, iv and 1 mg/kg, po. It counts as ADME, organism-based, Canis lupus familiaris.
Data set [8] is described as follows: Volume of distribution in Beagle dog at 1 mg/kg, iv and 1 mg/kg, po. Particulars: in vivo, read-out: Vss. Type of data set: ADME, organism-based, Canis lupus familiaris.
The nature of data set [9]: Oral bioavailability in Beagle dog at 1 mg/kg, iv and 1 mg/kg, po. It counts as ADME, organism-based, Canis lupus familiaris. The following applies: in vivo.

Regarding `C[C@@H](C(=O)N1CC2CCC1CC2)N1CC[C@H](NS(=O)(=O)c2ccc3cc(Cl)ccc3c2)C1=O`, in data set [1], the chromatographic logD was found to be 2.94.
Usually half-life stands for the time in which the quantity being followed falls by half. For the compound `C[C@@H](C(=O)N1CCOCC1)N1CC[C@H](N(C)S(=O)(=O)c2ccc3cc(Cl)ccc3c2)C1=O`, in [2], the half-life was 30 min. For the same compound, the clearance in data set [3] stood at 15 mL/min/kg. The Vd in [4] is 0.4 L/kg.
The like results for `C[C@@H](C(=O)N1CCOCC1)N1CC[C@H](N(CC(=O)O)S(=O)(=O)c2ccc3cc(Cl)ccc3c2)C1=O` were, in that order, 12 min, 37 mL/min/kg and 0.3 L/kg.
In the case of `C[C@@H](C(=O)N1CC2CNCC(C2)C1)N1CC[C@H](NS(=O)(=O)c2ccc3cc(Cl)ccc3c2)C1=O`, in data set [1], the chromatographic logD came to 1.47.
The compound `C[C@@H](C(=O)N1CCOCC1)N1CC[C@H](N(CC(N)=O)S(=O)(=O)c2ccc3cc(Cl)ccc3c2)C1=O` gave a half-life in [2] of 18 min. This compound also returned a clearance in data set [3] of 24 mL/min/kg. For the same compound, the Vd in [4] was 0.5 L/kg.
Usually bioavailability stands for the share of a dose that reaches the circulation, judged against a reference dose that is usually intravenous. Low values mean poor availability, high ones good availability. Regarding `C[C@@H](C(=O)N1CCOCC1)N1CC[C@H](NS(=O)(=O)c2ccc3cc(Cl)ccc3c2)C1=O`, in data set [1], the chromatographic logD worked out at 2.2. Besides, the bioavailability in [5] stood at 85%; in data set [9] it was 100%. For the same compound, the half-life in data set [2] is 54 min; in data set [6], 126 min. In addition, the results for the clearance in [3] and in data set [7] were 13 mL/min/kg and 2.7 mL/min/kg, respectively. The Vd amounted to 0.6 L/kg in data set [4] and 0.44 L/kg in data set [8].
`CCC(=O)CN([C@H]1CCN([C@@H](C)C(=O)N2CCOCC2)C1=O)S(=O)(=O)c1ccc2cc(Cl)ccc2c1` had a half-life in [2] of 30 min. Besides, the clearance in [3] is 37 mL/min/kg. For the same compound, the Vd in data set [4] came to 1.1 L/kg.
